Measured values collected from several papers.
Cell line: Vero
Effect on: cell growth or viability

The IC50 of `FC(F)(F)Oc1ccc(Oc2ccc(CNCCNC3C4CC5CC(C4)CC3C5)cc2)cc1` (stereo not drawn) is reported as 3.9 µg/mL (18 h).
With `O=[N+]([O-])c1ccc(-c2nn(-c3ccccc3)c3sc(NC(c4ccccc4O)P(=O)(Oc4ccccc4)Oc4ccccc4)nc23)cc1` (stereo not drawn) the IC50 was > 100 µM (SRB).
`Nc1nc(N)c(CNCCc2ccccc2Cl)c(C2CC2)n1` gave an IC50 of 67 µM (SRB).
`CCCCCCCCn1cc(CN2CCC3(CC2)OCCO3)c2ccc(OC)cc21` has an IC50 of 46 µM.
The IC50 of `C[C@H]1O[C@H](O[C@H]2CC[C@H](n3ccc(NC(=O)c4ccc(NC(=O)[C@@](C)(N)CO)cc4)nc3=O)O[C@@H]2C)[C@H](O)[C@@H](O)[C@@H]1N(C)C` is reported as > 100 µM.
For `COc1ccccc1CCNCc1c(N)nc(N)nc1C1CC1`, the IC50 was > 100 µM (SRB).
For `CO[C@H]1/C=C/O[C@@]2(C)Oc3c(C)c(O)c4c(O)c(c(/C=N/N5CCN(C)CC5)c(O)c4c3C2=O)NC(=O)/C(C)=C\C=C\[C@H](C)[C@H](O)[C@@H](C)[C@@H](O)[C@@H](C)[C@H](OC(C)=O)[C@@H]1C`, the IC50 was 113 µM.
`[C-]#[N+]C(C)(C)C[C@@H]1C[C@H](C)[C@H]2CC[C@H](C)[C@@]3([N+]#[C-])CCC(=C)[C@@H]1[C@H]23` has an IC50 of 99.7 µM.
The IC50 of `CSc1c2c3c(n1C)C(=O)C(=O)C(Cl)=C3NCC2` is reported as > 17.7 µM (MTT; 72 h).
The IC50 of `Nc1nc(N)c(CNCCc2ccc(Cl)c(Cl)c2)c(C2CC2)n1` is reported as 21 µM (SRB).
`CN(CC[C@H](N)CC(=O)N[C@H]1C=C[C@H](n2ccc(N)nc2=O)O[C@@H]1C(=O)O)C(=N)N` has an IC50 of 13.9 µM.
`N#CCCOc1ccc(Oc2ccccc2)cc1` has a CC50 of > 20 µM (72 h).
`Cn1cc2c3c1C(=O)C(N)=C(Cl)C3=NCC2` gave an IC50 of > 21.3 µM (MTT; 72 h).
`NNC(=O)c1ccncc1` has an IC50 of 18000 µg/mL (18 h).
The IC50 of `Nc1nc(N)c(CNCCc2ccc(Cl)cc2Cl)c(C2CC2)n1` is reported as 31 µM (SRB).
With `N#CCCCOc1ccc(Oc2ccccc2)cc1` the CC50 was > 20 µM (72 h).
For `CN(C)c1ccc(C(Nc2nc3c(-c4ccc([N+](=O)[O-])cc4)nn(-c4ccccc4)c3s2)P(=O)(Oc2ccccc2)Oc2ccccc2)cc1` (stereo not drawn), the IC50 was > 100 µM (SRB).
The IC50 of `Nc1nc(N)c(CNCCc2cccc(F)c2)c(C2CC2)n1` is reported as > 100 µM (SRB).
